Reference: ChEMBL document CHEMBL4334439, “Discovery, Optimization, and Target Identification of Novel Potent Broad-Spectrum Antiviral Inhibitors” (J Med Chem, 2019)
pEC50, pIC50: −log10 of the molar value.

Tests used:
Hepatitis C virus [1] = assay: Antiviral activity against GFP-fused HCV JFH-1 harboring K78E/E2-G451R/NS3-M260K/NS5A-T462I mutant infected in human Huh7.5.1 cells assessed as reduction in viral infection at 10 uM preincubated for 2 hrs followed by viral infection and measured after 48 hrs by epifluorescence microscopic analysis relative to control; format: functional, Hepacivirus hominis; design: scale not given: the % may be the effect or the level left
How it was run: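 Primary screen at 10 μM. Huh7.5.1 cells were pretreated 2 h, then infected with GFP-HCV (MOI 1). GFP intensity was checked by fluorescence microscopy at 48 h. Hits needed over 50% fluorescence decay before dose-response retesting.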

[2] = Cytotoxicity against human Huh7.5.1 cells assessed as decrease in cell viability after 48 hrs by WST1 assay; format: cell-based
How it was run: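 Cells seeded at 1 × 10^4 per well and cultured overnight at 37 °C, then incubated 48 h with serially diluted compounds. Viability read with WST-1 reagent as absorbance at OD450/OD630.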

Hepatitis C virus [3] = assay: Antiviral activity against EGFP-fused HCV JFH-1 harboring K78E/E2-G451R/NS3-M260K/NS5A-T462I mutant infected in human Huh7.5.1 cells assessed as reduction in viral RNA level after 2 days by qRT-PCR analysis; format: functional, organism-based, Hepacivirus hominis; conditions: JFH-1, Huh-7.5.1, 48 h
How it was run: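 Huh7.5.1 cells at 1×10^4/well, grown overnight at 37 °C. HCVcc was mixed with serially diluted compound (top 30 or 6 μM), given alone or with the named drug, and added to the cells. Viral RNA was read by qRT-PCR after 2 days. EC50 is the concentration giving 50% RNA reduction.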

[4] = Selectivity index, ratio of CC50 for human Huh7.5.1 cells to EC50 for EGFP-fused HCV JFH-1 harboring K78E/E2-G451R/NS3-M260K/NS5A-T462I mutant infected in human Huh7.5.1 cells; format: toxicity, cell-based; conditions: read-out: Ratio CC50/EC50
[5] = Inhibition of C-terminal 6-His tagged recombinant human DHODH N-terminal domain delta29 mutant expressed in Escherichia coli BL21(DE3) using dihydroorotate as substrate measured every 30 secs for 6 mins by DCIP dye based assay
How it was run: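 Enzyme purified by HisTrap then size exclusion. Reaction started with 500 μM dihydroorotate. DCIP decrease read at 600 nm. Inhibition = (1 − Vi/V0) × 100. IC50 from 8–9 concentrations in triplicate by sigmoidal fit.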

Hepatitis C virus [6] = assay: Antiviral activity against HCV JFH-1 harboring K78E/E2-G451R/NS3-M260K/NS5A-T462I mutant infected in human Huh7.5.1 cells after 2 days by renilla luciferase reporter gene assay; format: functional, organism-based, Hepacivirus hominis; conditions: JFH-1, Huh-7.5.1, 48 h
How it was run: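 Renilla luciferase reporter HCVcc (hRluc inserted in NS5A, aa 399/400) came from electroporated Huh7.5.1 supernatant. Virus plus serially diluted compound (top 30 or 6 μM) was added to Huh7.5.1 cells (1×10^4/well) and luminescence read. EC50 is 50% luminescence reduction.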

Row | Structure (SMILES) | Activity (Hepatitis C virus [1]) | CC50 at 48 h [2] | pEC50 (Hepatitis C virus [3]) | selectivity ratio [4] | pIC50 [5] | pEC50 (Hepatitis C virus [6])
1 | Cc1c(-c2ccc(OCCCN3CCOCC3)cc2)[nH]c2cccc(F)c2c1=O | >50% | > 100 µM | 4.55 | > 4 | – | –
2 | Cc1c(-c2ccc(-c3ccc(SC(F)(F)F)cc3)cc2)[nH]c2cccc(F)c2c1=O | >50% | > 10 µM | 5.63 | > 4 | – | –
3 | Cc1c(-c2ccc(Oc3ccc(N(C)C)cc3)c(F)c2)[nH]c2cccc(F)c2c1=O | >50% | > 10 µM | 5.98 | > 10 | – | –
4 | Cc1c(-c2ccc(Cc3ccc(S(F)(F)(F)(F)F)cc3)cc2)[nH]c2cccc(F)c2c1=O | >50% | > 5 µM | 6.14 | > 7 | – | –
5 | Cc1c(-c2ccc(Cc3ccc(SC(F)(F)F)cc3)cc2)[nH]c2ccc(F)cc2c1=O | >50% | > 10 µM | 5.61 | > 4 | – | –
6 | Cc1c(-c2ccc(Oc3ccc(N4CCCC4)cc3)c(F)c2)[nH]c2cccc(F)c2c1=O | >50% | > 10 µM | 7.46 | > 285 | – | –
7 | Cc1c(-c2ccc(Cc3ccc(OC(F)(F)F)cc3)cc2)[nH]c2cccc(F)c2c1=O | >50% | > 10 µM | 5.81 to 6.44 | > 6 | – | –
8 | Cc1c(-c2ccc(Cc3ccc(SC(F)(F)F)cc3)cc2)[nH]c2cccc(F)c2c1=O | >50% | > 10 µM | 5.81 to 6.44 | > 27 | – | –
9 | Cc1c(-c2ccc(Cc3ccc(Cl)cc3)cc2)[nH]c2cccc(F)c2c1=O | >50% | > 10 µM | 5.36 | > 2 | – | –
10 | Cc1c(-c2ccc(Cc3ccc(SC(F)(F)F)cc3)cc2)[nH]c2cc(F)ccc2c1=O | >50% | > 5 µM | 6.01 | > 5 | – | –
11 | Cc1c(-c2ccc(Cc3ccc(OCC(F)(F)F)cc3)cc2)[nH]c2cccc(F)c2c1=O | >50% | > 5 µM | 6.08 | > 6 | – | –
12 | Cc1c(-c2ccc(Oc3ccc(N4CCCCC4)cc3)c(F)c2)[nH]c2cccc(F)c2c1=O | >50% | > 10 µM | 7.00 | > 100 | – | –
13 | C#CCCC1(CCN(CC)c2ccc(Oc3ccc(-c4nc5cccc(F)c5c(OC)c4C)cc3F)cc2)N=N1 | >50% | – | < 5.30 | – | 5.99 | –
14 | Cc1c(-c2ccc(Cc3ccc(N4CCOCC4)cc3)cc2)[nH]c2cccc(F)c2c1=O | >50% | > 10 µM | 5.44 | > 3 | – | –
15 | Cc1c(-c2ccc(Oc3ccc(N4CCNCC4)cc3)c(F)c2)[nH]c2cccc(F)c2c1=O | >50% | > 10 µM | 5.59 | > 4 | – | –
16 | CC(C)OC(=O)[C@H](C)N[P@](=O)(OC[C@H]1O[C@@H](n2ccc(=O)[nH]c2=O)[C@](C)(F)[C@@H]1O)Oc1ccccc1 [SOFOSBUVIR] | – | – | – | – | – | 6.77
17 | COc1ccc(Cc2ccc(-c3[nH]c4cccc(F)c4c(=O)c3C)cc2)cc1 | >50% | > 10 µM | 5.66 | > 5 | – | –
18 | C#CCCC1(CCN(CC)c2ccc(Oc3ccc(-c4[nH]c5cccc(F)c5c(=O)c4C)cc3F)cc2)N=N1 | >50% | – | 8.10 | – | 6.60 | –

Row | Structure (SMILES) | Activity (Hepatitis C virus [1]) | CC50 at 48 h [2] | pEC50 (Hepatitis C virus [3]) | selectivity ratio [4] | pIC50 [5] | pEC50 (Hepatitis C virus [6])
19 | Cc1c(-c2ccc(Cc3ccc(SC(F)(F)F)cc3)cc2)[nH]c2c(F)cccc2c1=O | >50% | > 5 µM | 5.73 | > 3 | – | –
20 | Cc1c(-c2ccc(Cc3ccc([S+]([O-])C(F)(F)F)cc3)cc2)[nH]c2cccc(F)c2c1=O (centres undefined) | >50% | > 5 µM | 6.12 | > 7 | – | –
21 | Cc1c(-c2ccc(Cc3ccc(S(=O)(=O)C(F)(F)F)cc3)cc2)[nH]c2cccc(F)c2c1=O | >50% | > 2.5 µM | 5.75 | > 2 | – | –
22 | Cc1c(-c2ccc(Cc3ccc(S(=N)(=O)C(F)(F)F)cc3)cc2)[nH]c2cccc(F)c2c1=O (centres undefined) | >50% | > 10 µM | 5.85 | > 7 | – | –
23 | CN=S(=O)(c1ccc(Cc2ccc(-c3[nH]c4cccc(F)c4c(=O)c3C)cc2)cc1)C(F)(F)F (centres undefined) | >50% | > 10 µM | 5.27 | > 2 | – | –
24 | Cc1c(-c2ccc(Cc3ccc(C(C)(C)C)cc3)cc2)[nH]c2cccc(F)c2c1=O | >50% | > 5 µM | 6.54 | > 17 | – | –
25 | Cc1c(-c2ccc(Cc3ccc(C(C)(O)C(F)(F)F)cc3)cc2)[nH]c2cccc(F)c2c1=O (centres undefined) | >50% | > 2.5 µM | 6.96 | > 23 | – | –
26 | CCNc1ccc(Oc2ccc(-c3[nH]c4cccc(F)c4c(=O)c3C)cc2F)cc1 | >50% | > 10 µM | 6.77 | > 58 | – | –
27 | Cc1c(-c2ccc(CNC(=O)c3ccc(SC(F)(F)F)cc3)cc2)[nH]c2cccc(F)c2c1=O | >50% | > 50 µM | 4.96 | > 5 | – | –
28 | Cc1c(-c2ccc(Cc3ccc(C(O)C(F)(F)F)cc3)cc2)[nH]c2cccc(F)c2c1=O (centres undefined) | >50% | > 10 µM | 5.46 | > 3 | – | –
29 | Cc1c(-c2ccc(Cc3ccc(N4CCCCC4)cc3)cc2)[nH]c2cccc(F)c2c1=O | >50% | > 10 µM | 5.72 | > 5 | – | –
30 | Cc1c(-c2ccc(COc3ccc(SC(F)(F)F)cc3)cc2)[nH]c2cccc(F)c2c1=O | >50% | > 10 µM | 5.80 | > 6 | – | –
31 | CCN(C)c1ccc(Oc2ccc(-c3[nH]c4cccc(F)c4c(=O)c3C)cc2F)cc1 | >50% | > 10 µM | 6.62 | > 42 | – | –
32 | CCCN(CC)c1ccc(Oc2ccc(-c3[nH]c4cccc(F)c4c(=O)c3C)cc2F)cc1 | >50% | > 10 µM | 7.18 | > 151 | – | –
33 | Cc1c(-c2ccc(OCCN3CCCCC3)cc2)[nH]c2cccc(F)c2c1=O | >50% | > 100 µM | 4.78 | > 6 | – | –
34 | Cc1c(-c2ccc(Cc3ccc(OC(F)F)cc3)cc2)[nH]c2cccc(F)c2c1=O | >50% | > 5 µM | 6.00 | > 5 | – | –
35 | Cc1c(-c2ccc(Oc3ccc(SC(F)(F)F)cc3)c(F)c2)[nH]c2cccc(F)c2c1=O | >50% | > 10 µM | 6.44 | > 27 | – | –
36 | CCN(CC)CCOc1ccc(-c2[nH]c3cccc(F)c3c(=O)c2C)cc1 | >50% | > 100 µM | 4.59 | > 4 | – | –
